Screening data (PubChem BioAssay)
Sampled rows, rich in hits. Any-hit rate of the full collection: about 2.4%.
CSN inh = inhibitors of CSN-mediated cullin deneddylation, primary screen, biochemical, fluorescence polarization, uHTS; AID 651999, 2013; Purified CSN, SCF-Nedd8-OG deneddylation; inhibition, % at 12.5 µM; COP9 signalosome complex subunit 5 (Homo sapiens), Q92905; actives 0.38% (n = 360,000);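 active means pattern-corrected inhibition above about 35%, with an unprinted fluorescence ratio check between 0.5 and 1.5, limit read from the data, passing the limit was not always enough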;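 further: 0% = enzyme with substrate and 100% = substrate without enzyme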
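Material: purified human Csn5 enzyme expressed in HEK293T cells / Medium: Tris buffer pH 7.5, NaCl, DTT, Tween-20, trehalose, ovalbumin / Compound dosing: 12.5 µM single point / Schedule: 90 min incubation of compound, enzyme and substrate at room temperature / Signal: fluorescence polarization of the substrate / Control set: no-enzyme wells high, enzyme-with-substrate wells low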
TPT1 inh = Candida albicans TPT1 enzyme inhibitors, primary screen, biochemical, fluorescence polarization | tRNA 2'-phosphotransferase TPT1 (Candida albicans SC5314) | recombinant caTPT1, FP RNA substrate dephosphorylation | inhibition, % at 5 µM | actives 0.81% (n = 300,000);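 active means inhibition above the mean of all tested compounds plus 3 SD, set per screening campaign, cut at about 24% in these data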;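 further: plate controls were DMSO alone for no effect and ferristatin control at 100 nM for full effect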
Rin1-Abl PPI inh = inhibitors of Rin1-Abl protein binding, primary screen, biochemical, TR-FRET; Tyrosine-protein kinase ABL1 (Homo sapiens) + Ras and Rab interactor 1 (Homo sapiens), …; inhibition, % at 7.35 µM; actives 0.4% (n = 360,000); AID 588664, 2011; in the data active means inhibition above about 5%, passing the limit was not always enough
Rpn11 inh = Rpn11 (PSMD14) deubiquitinase inhibitors, primary screen, biochemical, fluorescence polarization, uHTS; 26S proteasome non-ATPase regulatory subunit 14 (Homo sapiens), O00487; human 26S proteasome, Ub4-pepOG fluorescence polarization; 20S core pre-blocked with epoxomicin; inhibition, % at 20 µM; actives 0.59% (n = 360,000); AID 588493, 2011;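 active means inhibition at 20 µM, scaled to each plate's controls, above about 33%, limit read from the data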
HNF4A DNA FP = change in binding of human HNF4A to DNA, primary screen, biochemical, fluorescence polarization, FITC-DNA. 1 h. Hepatocyte nuclear factor 4-alpha (Homo sapiens), P41235. activity change, % at 10 µM. actives 0.3% (n = 360,000); in the data active means activity change above about 30%, passing the limit was not always enough
Neddyl block = inhibitors of cullin neddylation, primary screen, biochemical, TR-FRET, uHTS, NAE and Ubc12; NEDD8-conjugating enzyme Ubc12 (Homo sapiens) + NEDD8-activating enzyme E1 regulatory …; inhibition, % at 25 µM; actives 0.58% (n = 360,000); AID 651699, 2012; in the data active means inhibition above about 36%
CSN5 deneddyl = Csn5 deneddylation inhibitors, confirmation, biochemical, fluorescence polarization, single concentration, SCF-Nedd8OG substrate; shares compounds with CSN inh; Csn5 deneddylation of SCF-Nedd8OG, 90 min; inhibition, % at 16.6 µM; actives 62% (n = 540); AID 720654, 2013; in the data active means inhibition above about 50%;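 further: 0% = DMSO with enzyme and 100% = no enzyme wells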
MMP-2 counter = MMP-2 protease inhibition counter-screen, confirmation, counter-screen for CSN deneddylation inhibitor project, biochemical, fluorescence, single concentration. AID 720655, 2013. recombinant MMP-2, FRET substrate fluorescence, 60 min. actives 33% (n = 540). shares compounds with CSN inh. inhibition, % at 16.6 µM;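 active means corrected plate-normalized z-score of 5 or more, or -5 or less, or inhibition of 15% or more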;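 further: plate controls were DMSO wells with enzyme for no effect and buffer wells lacking MMP-2 for full effect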
Target sequence (P08253 whole entry, looked up): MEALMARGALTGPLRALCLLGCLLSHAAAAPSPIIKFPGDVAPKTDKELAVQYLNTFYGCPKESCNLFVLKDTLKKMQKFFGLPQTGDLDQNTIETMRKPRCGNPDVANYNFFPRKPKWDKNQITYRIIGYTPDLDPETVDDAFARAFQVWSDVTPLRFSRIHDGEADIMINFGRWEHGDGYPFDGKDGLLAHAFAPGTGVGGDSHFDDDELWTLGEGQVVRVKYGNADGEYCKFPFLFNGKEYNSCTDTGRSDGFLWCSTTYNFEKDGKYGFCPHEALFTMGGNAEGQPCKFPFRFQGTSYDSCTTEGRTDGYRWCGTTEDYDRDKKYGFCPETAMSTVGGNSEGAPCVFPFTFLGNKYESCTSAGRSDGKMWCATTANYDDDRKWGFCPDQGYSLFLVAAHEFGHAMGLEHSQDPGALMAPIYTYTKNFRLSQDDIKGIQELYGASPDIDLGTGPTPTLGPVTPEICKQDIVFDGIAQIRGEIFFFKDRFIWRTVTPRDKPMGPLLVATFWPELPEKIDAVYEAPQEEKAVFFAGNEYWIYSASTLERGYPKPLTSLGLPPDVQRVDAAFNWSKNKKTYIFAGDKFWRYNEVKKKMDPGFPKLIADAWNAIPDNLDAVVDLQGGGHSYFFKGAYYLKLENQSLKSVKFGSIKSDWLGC
Thrombin counter = counter-screen for CSN deneddylation inhibitors: bovine thrombin inhibition; shares compounds with CSN inh; bovine thrombin cleavage of Ub4-pepOG, fluorescence polarization; inhibition, % at 16.6 µM; actives 49% (n = 540);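 active means inhibition at or above a set limit, with a fluorescence interference ratio between 0.5 and a set maximum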
The depositor's hits bear a star.

Results for COc1ccccc1Nc1cc2cc(Br)ccc2c(=O)[nH]1 ?
CSN inh: 53*; TPT1 inh: 8; Rin1-Abl PPI inh: 1; Rpn11 inh: 3; HNF4A DNA FP: 4; Neddyl block: -55; CSN5 deneddyl: 70*; MMP-2 counter: 10; Thrombin counter: -25

Results for C=CCn1c2ccccc2c2nnc(SCC(=O)OC)nc21 ?
CSN inh: -2; Rin1-Abl PPI inh: -7; Rpn11 inh: 1; HNF4A DNA FP: 2; Neddyl block: -27

How did CC(=O)c1ccc(NC(=O)COc2ccc3c(c2)OCO3)cc1 do in these assays?
CSN inh: 1; TPT1 inh: -6; Rin1-Abl PPI inh: 1; Rpn11 inh: 0; HNF4A DNA FP: 1; Neddyl block: 0

How did N#CC1=C(N)Oc2cc(N)ccc2C1c1cccc(F)c1 (stereo not drawn) do in these assays?
CSN inh: 4; TPT1 inh: -2; Rin1-Abl PPI inh: -5; Rpn11 inh: 16; HNF4A DNA FP: 13; Neddyl block: 21

Results for O=c1[nH]c(Nc2ccccc2)cc2cc(Br)ccc12 ?
CSN inh: 49*; TPT1 inh: 10; Rin1-Abl PPI inh: -1; Rpn11 inh: 8; HNF4A DNA FP: 1; Neddyl block: -105; CSN5 deneddyl: 61*; MMP-2 counter: 3; Thrombin counter: -44

What do the screens show for `Cc1cc(-c2nc3c4c5c(sc4[nH]c(=O)n3n2)CCC5)c(C)o1`?
CSN inh: 36*; TPT1 inh: 16; Rin1-Abl PPI inh: -1; Rpn11 inh: -12; HNF4A DNA FP: -2; Neddyl block: 5; CSN5 deneddyl: 92*; MMP-2 counter: 4; Thrombin counter: -20

How did CCCc1c(C(=O)Nc2ccc(F)cc2C)cnn1-c1ccccc1 do in these assays?
CSN inh: 5; TPT1 inh: -4; Rin1-Abl PPI inh: -2; Rpn11 inh: 2; HNF4A DNA FP: 1; Neddyl block: 1

What do the screens show for `O=C1NC(=S)S/C1=C\c1cc(Cl)cc(Cl)c1O`?
CSN inh: 45*; Rin1-Abl PPI inh: 2; HNF4A DNA FP: 28; Neddyl block: -69; CSN5 deneddyl: 54*; MMP-2 counter: -3; Thrombin counter: 56*

How did O=C(CSc1nc(-c2ccccc2)nc2c1Cc1ccccc1O2)Nc1ccc(C(=O)O)cc1 do in these assays?
CSN inh: 48*; Rin1-Abl PPI inh: -7; Rpn11 inh: 51*; HNF4A DNA FP: -63; Neddyl block: -33; CSN5 deneddyl: 60*; MMP-2 counter: 20*; Thrombin counter: 10

What do the screens show for `CCCC12CN3CC(C)(CN(C1)C31C(=O)Nc3ccc(C)cc31)C2=O` (stereo not drawn)?
CSN inh: 3; TPT1 inh: 1; Rin1-Abl PPI inh: -8; Rpn11 inh: 0; HNF4A DNA FP: 5; Neddyl block: 0

What do the screens show for `O=C(c1ccco1)N1CCN(CCCCN2C(=O)c3ccccc3C2=O)CC1`?
CSN inh: 1; TPT1 inh: 3; Rin1-Abl PPI inh: 0; Rpn11 inh: 2; HNF4A DNA FP: 5; Neddyl block: 1

What do the screens show for `COc1ccccc1N(CC(=O)NCc1ccco1)S(=O)(=O)c1ccc(C)cc1`?
CSN inh: 44*; TPT1 inh: -1; Rin1-Abl PPI inh: 0; Rpn11 inh: -28; HNF4A DNA FP: -25; Neddyl block: 5; CSN5 deneddyl: 62*; MMP-2 counter: 28*; Thrombin counter: 6

How did CCOC(=O)Cn1nnc(-c2ccccc2)n1 do in these assays?
CSN inh: 1; TPT1 inh: 1; Rin1-Abl PPI inh: -2; Rpn11 inh: -2; HNF4A DNA FP: 0; Neddyl block: -7

What do the screens show for `Cc1cc(NC(=O)c2cncc(Br)c2)ccc1NC(=O)c1cc2ccccc2o1`?
CSN inh: 60*; TPT1 inh: 0; Rin1-Abl PPI inh: 0; Rpn11 inh: 23; HNF4A DNA FP: 22; CSN5 deneddyl: 10; MMP-2 counter: 16*; Thrombin counter: -11

Results for CC(O)CC(=O)OC[C@]12CC[C@H]3[C@@](C)(CC[C@H]4C(C)(C)CCC[C@]34C)[C@@H]1CC(C1=CC(=O)OC1O)O2 (stereo partly drawn) ?
CSN inh: 46*; Rin1-Abl PPI inh: 3; Rpn11 inh: 13; HNF4A DNA FP: -6; Neddyl block: -1; CSN5 deneddyl: 31; MMP-2 counter: 2; Thrombin counter: -4

What do the screens show for `O=C1CC2(CCN(C(=O)c3cccc(F)c3)CC2)Oc2ccccc21`?
CSN inh: 0; TPT1 inh: -2; Rin1-Abl PPI inh: 0; Rpn11 inh: -3; HNF4A DNA FP: 1; Neddyl block: 26

How did CCN1/C(=C/c2ccc3cc(C)ccc3[n+]2CC)Sc2cc(C)ccc21 do in these assays?
CSN inh: 56*; Rin1-Abl PPI inh: -21; HNF4A DNA FP: 109*; Neddyl block: -394; CSN5 deneddyl: 60*; MMP-2 counter: -6; Thrombin counter: 33

Results for Cc1cc([N+](=O)[O-])nn1CCCC(=O)Nc1cccc(Cl)c1Cl ?
CSN inh: 5; TPT1 inh: -1; Rin1-Abl PPI inh: 1; Rpn11 inh: 1; HNF4A DNA FP: 4; Neddyl block: -13

What do the screens show for `CCN1/C(=C/c2ccc3cc(C)ccc3[n+]2C)Sc2ccc3sccc3c21`?
CSN inh: 137*; Rin1-Abl PPI inh: -9; Rpn11 inh: 108*; HNF4A DNA FP: 180; Neddyl block: -46; CSN5 deneddyl: -16; MMP-2 counter: 11; Thrombin counter: 67*

What do the screens show for `O=C(Nc1ccc(Nc2ccncc2)cc1)c1ccc(Nc2ccnc3ccc([N+](=O)[O-])cc23)cc1[N+](=O)[O-]`?
CSN inh: 54*; TPT1 inh: 1; Rin1-Abl PPI inh: 1; Rpn11 inh: 4; HNF4A DNA FP: 5; Neddyl block: -19; MMP-2 counter: 36*; Thrombin counter: -14
